# Published values pooled from the literature.
# Compare with care: the assays were run in different laboratories.
# CDK5 with p35: Cyclin-dependent kinase 5, with p35 (CDK5, Homo sapiens, UniProt Q00535)
# SCN1A: Sodium channel protein type 1 subunit alpha (SCN1A, Homo sapiens, UniProt P35498)
Structure (SMILES),target,test,test system,conditions,measurement,result
CNC[C@H](O)c1cccc(O)c1,"Alpha-1A adrenergic receptor (ADRA1A, Homo sapiens, UniProt P35348)","calcium signal, agonist",COS-7,,Emax,~80%
CC(=O)c1c(C)c2cnc(Nc3ccc(N4CCNCC4)cn3)nc2n(C2CCCC2)c1=O,CDK5 with p35,"enzyme activity, inhibitor, ADP detection",,1 µM,activity vs control,103%
COc1cc(-c2cncc3c2CN(C)Cc2cc(N4CCNCC4)ccc2-3)cc(OC)c1OC,"Focal adhesion kinase 1 (PTK2, Homo sapiens, UniProt Q05397)","enzyme activity, inhibitor",,1 µM,remaining activity,102%
Cc1nnc(SCC2=C(C(=O)O)N3C(=O)[C@@H](NC(=O)Cn4cnnn4)[C@H]3SC2)s1,SCN1A,"ion current, inhibitor, patch clamp",,10 µM,inhibition,4.84%
CNc1ncc2c(/C=C/C(=O)N3CCC(OC)CC3)nn(Cc3cccc(C(F)(F)F)c3)c2n1,CDK5 with p35,"enzyme activity, inhibitor, radiometric",,1 µM,remaining activity,89%
C=CC(=O)N1CCC(COCC(=O)N2CCN(c3nc(-c4cnc(N)nc4C(F)F)nc(N4CCOC[C@@H]4C)n3)CC2)CC1,"Mitotic checkpoint serine/threonine-protein kinase BUB1 (BUB1, Homo sapiens, UniProt O43683)","binding, competition with immobilised ligand",,1 µM,remaining binding,93%
O=C1NC(=O)C(c2ccccc2)(c2ccccc2)N1,SCN1A,"ion current, inhibitor, patch clamp",,3 µM,inhibition,0.654%
C[C@H]1O[C@H](O[C@H]2[C@H](O)[C@@H](O)[C@@H](O[C@H]3[C@H](O)[C@@H](O)C(O)O[C@@H]3CO)O[C@@H]2CO)[C@H](O)[C@@H](O)[C@@H]1N[C@H]1C=C(CO)[C@@H](O)[C@H](O)[C@H]1O (stereo partly shown),"Alpha-glucosidase MAL12 (MAL12, Saccharomyces cerevisiae S288c, UniProt P53341)","enzyme activity, inhibitor, absorbance",,2000 µg/mL,inhibition,91.2%
Cn1c(=O)c2[nH]cnc2n(C)c1=O,SCN1A,"ion current, inhibitor, patch clamp",,3 µM,inhibition,0.195%
Cc1cc([C@@H](C)Nc2ccccc2C(=O)O)c2nc(N3CCC(F)(F)CC3)c(C#N)c(=O)n2c1,"High affinity nerve growth factor receptor (NTRK1, Homo sapiens, UniProt P04629)","binding, competition with immobilised ligand",,10 µM,remaining binding,97%
